Source: ChEMBL document CHEMBL1135936, “6-[2-(Phosphonomethoxy)alkoxy]pyrimidines with antiviral activity” (J Med Chem, 2002)
Values after ≈ are worked out from the molar mass of the structure shown.

How the values were obtained:
unidentified adenovirus [1] = assay: Effective concentration for the inhibition of adenovirus; format: functional, organism-based
How it was run: (§1)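 HEL fibroblasts, confluent, infected on day 0 with 100 CCID50 of human adenovirus type 2 or type 3. After 2 h adsorption at 37 °C, virus was removed and replaced by serial compound dilutions. Cytopathic effect was scored microscopically on day 7-10 p.i. to derive EC50 and minimum cytotoxic concentration.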

E6SM [2] = assay: Inhibition of Herpes simplex virus-1, KOS strain induced cytopathicity in E6SM cell line; format: functional, cell-based; settings: Homo sapiens
How it was run: (§2)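 Inhibition of virus-induced cytopathicity in confluent cell cultures in 96-well plates inoculated with 100 CCID50 of virus; 1 CCID50 is the virus dose infecting 50% of cultures. EC50 is based on reduction of cytopathicity.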

E6SM [3] = assay: Inhibition of Herpes simplex virus-2 (G strain) induced cytopathicity in E6SM cell line; format: functional, cell-based; settings: Homo sapiens; how it was run: as §2
HEL [4] = assay: Inhibition of Varicella-Zoster virus (VZV) OKA strain induced cytopathicity in HEL cell line; format: functional, cell-based; settings: Homo sapiens; how it was run: as §2
Human alphaherpesvirus 3 = assay: Inhibition of Thymidine kinase deficient (TK-) Varicella-Zoster virus (VZV) 07/1 strain induced cytopathicity n HEL cell line; format: functional, organism-based; settings: Human alphaherpesvirus 3, tk-07, HEL; how it was run: as §2
E6SM [5] = assay: Inhibition of thymidine kinase deficient Herpes simplex virus-1 VMW 1837 strain induced cytopathicity in E6SM cell line; format: functional, cell-based; settings: Homo sapiens; how it was run: as §2
HEL [6] = assay: Inhibition of Varicella-Zoster virus (VZV) YS strain induced cytopathicity in HEL cell line; format: functional, cell-based; settings: Homo sapiens; how it was run: as §2
CCRF-CEM [7] = assay: Inhibition of Human immunodeficiency virus (HIV)-2 ROD strain induced cytopathicity in CEM cell line; format: functional, cell-based
How it was run: (§3)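 CEM cells were infected with 100 CCID50 per mL of HIV-1 (IIIB) or HIV-2 (ROD). Cells were seeded into wells containing dilutions of compound and incubated 4 days at 37 °C. CEM giant cell formation was then examined microscopically.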

CCRF-CEM [8] = assay: Inhibition of Human immunodeficiency virus (HIV) -1 III B strain induced cytopathicity in CEM cell line; format: functional, cell-based; how it was run: as §3
[9] = test system: Moloney murine sarcoma virus; assay: Inhibition of moloney sarcoma virus (MSV) induced cytopathicity in C3H/3T3 embryo fibroblast cells; format: functional, organism-based
How it was run: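 C3H/3T3 murine embryo fibroblasts were seeded in 48-well plates and infected 24 h later with 80 focus-forming units of MSV. MSV stock was prepared from tumours in NMRI mice. Virus adsorbed for 10-120 min at 37 °C, then fresh medium with compound dilutions was added. Transformation was examined microscopically after 6 days.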

HEL [10] = assay: Inhibition of Thymidine kinase deficient (TK-) Varicella-Zoster virus (VZV) YS/R strain induced cytopathicity in HEL cell line; format: functional, cell-based; settings: Homo sapiens; how it was run: as §2
L929 [11] = assay: In vitro cytotoxicity against murine L929 cells; format: functional, Mus musculus; design: concentration or dose not given beside the values
How it was run: (§4)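 Cells were grown for 72 h at a constant compound concentration of 10 µM, then counted. Growth inhibition is given relative to cell counts in control cultures grown in medium without compound. Lines: mouse L1210 and L929, human HeLaS3 and CCRF-CEM.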

HeLa = assay: In vitro cytotoxicity against human cervix carcinoma HeLa S3 cells; format: functional; design: concentration or dose not given beside the values; how it was run: as §4
CCRF-CEM [12] = assay: In vitro cytotoxicity against CCRF-CEM T lymphoblastoid cells; format: functional, Homo sapiens; design: concentration or dose not given beside the values; how it was run: as §4
L1210 [13] = assay: Inhibitory activity against L1210 cells; format: functional, cell-based; settings: Mus musculus
How it was run: (§5)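 CCRF-CEM, L1210 and L929 cells were grown with compound for 72 h and then counted. Cell growth inhibition is expressed relative to untreated control cultures, and IC50 is given in µM.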

CCRF-CEM [14] = assay: Inhibitory activity against CCRF-CEM cells; format: functional, cell-based; settings: Homo sapiens; how it was run: as §5
L929 [15] = assay: Inhibitory activity against L929 cells; format: functional, cell-based; settings: Mus musculus; how it was run: as §5
L1210 [16] = assay: In vitro cytotoxicity against L1210 mouse leukemia cells; format: functional; design: concentration or dose not given beside the values; how it was run: as §4
HEL [17] = assay: Inhibitory activity against HEL cell proliferation; format: functional, cell-based; settings: Homo sapiens
CCRF-CEM [18] = assay: In vitro cytotoxicity against CCRF-CEM lymphoblastoid cells; format: functional, Homo sapiens; how it was run: as §4
unidentified adenovirus [19] = assay: In vitro antiadenovirus activity; format: functional, organism-based; how it was run: as §1

SMILES	EC50 (E6SM [2]) [µg/mL]	EC50 (E6SM [3]) [µg/mL]	EC50 (HEL [4]) [µg/mL]	EC50 (Human alphaherpesvirus 3) [µg/mL]	EC50 (E6SM [5]) [µg/mL]	EC50 (HEL [6]) [µg/mL]	EC50 (CCRF-CEM [7]) [µg/mL]	EC50 (CCRF-CEM [8]) [µg/mL]	EC50 [9] [µg/mL]	EC50 (HEL [10]) [µg/mL]	Control (L929 [11]) [%]	Control (HeLa) [%]	Control (CCRF-CEM [12]) [%]	Control (L1210 [16]) [%]	other results
Nc1ncnc2c1ncn2C[C@@H](CO)OCP(=O)(O)O															EC50 (unidentified adenovirus [1]): 0.24 µg/mL (≈ 0.792 µM)
Nc1nc(O)cc(NC2CC2)n1	> 400	> 400	> 50	> 50	> 400	> 50	> 100	> 100	133 (≈ 800 µM)	> 50					
Nc1cc(OCCOCP(=O)(O)O)nc(N)n1	6.5 (≈ 24.6 µM)	24 (≈ 90.8 µM)	1.2 (≈ 4.54 µM)	2.5 (≈ 9.46 µM)	9.6 (≈ 36.3 µM)	1.1 (≈ 4.16 µM)	0.43 (≈ 1.63 µM)	0.8 (≈ 3.03 µM)	0.04 (≈ 0.151 µM)	1.6 (≈ 6.06 µM)	61	89	63	62	IC50 (L1210 [13]): 25 µM; IC50 (CCRF-CEM [14]): 12.4 µM; IC50 (L929 [15]): 25 µM; IC50 (HEL [17]): 50 µg/mL (≈ 189 µM)
CC(C)OP(=O)(COCCSc1cc(N)nc(N)n1)OC(C)C	> 400	> 400	> 50	> 50	> 400	> 50	52 (≈ 143 µM)	47 (≈ 129 µM)		> 50					
Nc1cc(OCCOCP(=O)(O)O)ncn1	> 16	> 16	> 50	> 50	> 16	> 50	> 100	> 100	13 (≈ 52.2 µM)	> 50	84	86		81	Control (CCRF-CEM [18]): 95%
Nc1nc(NC2CC2)cc(=O)n1CCOCP(=O)(O)O	> 16	> 16	> 50	> 50	> 16	> 50	> 100	> 100		> 50					
Cc1cc(OCCOCP(=O)(O)O)nc(N)n1	> 400	> 400	> 50	> 50	> 400	> 50	> 100	> 100	89 (≈ 338 µM)	> 50	85	87	95	99	
Nc1nc(N)c2ncn(CCOCP(=O)(O)O)c2n1 [PMEDAP]															EC50 (unidentified adenovirus [1]): 47 µg/mL (≈ 163 µM)
Nc1cc(=O)n(CCOCP(=O)(O)O)cn1	> 400	> 400	> 50	> 50	> 400	> 50	> 100	> 100	138 (≈ 554 µM)	> 50	90	94	86	98	
Cc1cc(=O)n(CCOCP(=O)(O)O)c(N)n1	> 400	> 400	> 50	> 50	> 400	> 50	> 100	> 100	122 (≈ 464 µM)	> 50	81	83	100	95	
Nc1cc(SCCOCP(=O)(O)O)nc(N)n1	29 (≈ 103 µM)	≥ 80	7.5 (≈ 26.8 µM)	20 (≈ 71.4 µM)	48 (≈ 171 µM)	7 (≈ 25 µM)	3 (≈ 10.7 µM)	5.5 (≈ 19.6 µM)	1.7 (≈ 6.07 µM)	15 (≈ 53.5 µM)	88	98	89	83	EC50 (unidentified adenovirus [19]): 78 µg/mL (≈ 278 µM); EC50 (HEL [17]): 50 µg/mL (≈ 178 µM)
